Source: PMC2721324 (Bioorganic & medicinal chemistry letters, 2009)
Where two headings read alike, the source gives them in different places.

Assays:
human P2Y4 receptor [1] = target: T1, human P2Y4 receptor (Homo sapiens, UniProt P51582); conditions: cited from earlier work; for EC50: read-out: Reference comp. (X = OCH2) EC50, native riboside, NE = no effect at 10 μM
human P2Y2 receptor [2] = target: T2, human P2Y2 receptor (Homo sapiens, UniProt P41231); conditions: cited from earlier work; for EC50: read-out: Reference comp. (X = OCH2) EC50, native riboside, NE = no effect at 10 μM
human P2Y2 receptor [3] = target: T2, human P2Y2 receptor; format: cell-based; conditions: for agonist character (full or partial agonist): relative to UTP
In short: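 PLC activation via Gq in 1321N1 human astrocytoma cells stably expressing recombinant human P2Y2 receptor. The parent cells lack a native nucleotide response. Concentration–effect curves were generated for each test compound, and the maximal response was expressed as a percentage of the UTP effect (UTP = 100%) to classify full or partial agonism.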

human P2Y6 receptor [4] = target: T3, human P2Y6 receptor (Homo sapiens, UniProt Q15077); format: cell-based
In short: (§1)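 Recombinant human P2Y4 or P2Y6 receptor, Gq-coupled, was stably expressed in 1321N1 human astrocytoma cells, which lack a native nucleotide response. Phospholipase C activation was measured over concentration–effect curves for each test compound. EC50 is the concentration giving 50% of the maximal effect, reported as mean ± standard error.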

human P2Y4 receptor [5] = target: T1, human P2Y4 receptor; format: cell-based; conditions: stimulation of PLC, NE = no effect at 10 μM
In short: as §1

human P2Y6 receptor [6] = target: T3, human P2Y6 receptor; conditions: read-out: Reference comp. (X = OCH2) EC50, native riboside, NE = no effect at 10 μM; cited from earlier work

T1 sequence (P51582 whole entry): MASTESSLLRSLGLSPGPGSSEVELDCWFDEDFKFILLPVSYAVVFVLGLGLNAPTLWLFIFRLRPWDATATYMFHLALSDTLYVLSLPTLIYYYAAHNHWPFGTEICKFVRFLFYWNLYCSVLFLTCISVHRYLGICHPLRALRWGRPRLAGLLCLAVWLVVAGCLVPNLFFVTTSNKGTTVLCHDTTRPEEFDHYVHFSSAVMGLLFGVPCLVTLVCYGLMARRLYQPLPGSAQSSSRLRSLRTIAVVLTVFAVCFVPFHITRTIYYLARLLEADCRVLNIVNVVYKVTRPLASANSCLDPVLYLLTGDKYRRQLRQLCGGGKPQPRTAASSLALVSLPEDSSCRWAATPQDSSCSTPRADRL
T3 sequence (Q15077 whole entry): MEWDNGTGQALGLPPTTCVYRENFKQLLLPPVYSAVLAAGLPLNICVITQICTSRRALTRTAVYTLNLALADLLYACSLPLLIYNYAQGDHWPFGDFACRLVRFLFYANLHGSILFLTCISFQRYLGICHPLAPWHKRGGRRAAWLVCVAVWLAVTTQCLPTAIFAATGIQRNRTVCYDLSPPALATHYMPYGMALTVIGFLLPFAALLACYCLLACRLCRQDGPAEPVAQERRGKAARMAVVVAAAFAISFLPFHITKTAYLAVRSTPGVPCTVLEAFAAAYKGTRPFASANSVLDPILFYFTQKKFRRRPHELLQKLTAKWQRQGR
T2 sequence (P41231 whole entry): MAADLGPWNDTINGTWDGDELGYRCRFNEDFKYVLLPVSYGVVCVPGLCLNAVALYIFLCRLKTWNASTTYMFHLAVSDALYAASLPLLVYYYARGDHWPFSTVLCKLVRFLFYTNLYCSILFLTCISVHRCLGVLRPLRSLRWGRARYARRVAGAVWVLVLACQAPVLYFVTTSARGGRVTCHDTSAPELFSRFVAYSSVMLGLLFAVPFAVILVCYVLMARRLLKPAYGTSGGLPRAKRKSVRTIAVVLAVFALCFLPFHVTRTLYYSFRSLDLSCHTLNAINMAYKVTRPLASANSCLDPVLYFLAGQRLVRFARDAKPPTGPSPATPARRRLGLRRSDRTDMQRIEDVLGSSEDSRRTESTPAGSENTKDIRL

| agonist character (full or partial agonist) (human P2Y2 receptor [3]) | SMILES | EC50 (human P2Y2 receptor [2]) [µM] | EC50 (human P2Y4 receptor [1]) [µM] | EC50 (human P2Y6 receptor [6]) [µM] | also measured |
| --- | --- | --- | --- | --- | --- |
| – | Nc1ncnc2c1ncn2[C@@H]1O[C@H](COP(=O)(O)OP(=O)(O)OP(=O)(O)O)[C@@H](O)[C@H]1O [ATP] | 0.085 ± 0.012 | – | – | Reference comp. (X = OCH2) activity (human P2Y4 receptor [1]; native riboside): Antagonist[12] |
| Full agonist activity | O=c1ccn([C@@H]2O[C@H](/C=C/P(=O)(O)OP(=O)(O)OP(=O)(O)O)[C@@H](O)[C@H]2O)c(=O)[nH]1 [Compound 3, uridine 5′-(diphospho)-vinylphosphonate] | – | – | – | reduction of potency relative to ATP or UTP (human P2Y2 receptor [3]; range over compounds 1, 2 and 3): 16–176 fold |
| partial ag | O=c1ccn([C@@H]2O[C@H](CP(=O)(O)OP(=O)(O)O)[C@@H](O)[C@H]2O)c(=O)[nH]1 [Compound 4, uridine 5′-phospho-phosphonate] | – | – | – | maximal effect relative to that of UTP (human P2Y2 receptor [3]; effect of UTP = 100%): ≤ 50%; agonist character (full or partial agonist) (human P2Y6 receptor [4]): full agonist; potency less than UDP (human P2Y6 receptor [4]): approximately 40 fold; EC50 (human P2Y4 receptor [5]): > 10 µM |
| – | O=c1ccn([C@@H]2O[C@H](COP(=O)(O)OP(=O)(O)C[C@H]3O[C@@H](n4ccc(=O)[nH]c4=O)[C@H](O)[C@@H]3O)[C@@H](O)[C@H]2O)c(=O)[nH]1 [Compound 5, di-(uridine- phosphonate)] | – | – | – | EC50 (human P2Y6 receptor [4]; stimulation of PLC, mean ± standard error, NE = no effect at 10 μM): > 10 µM; EC50 (human P2Y4 receptor [5]): > 10 µM |
| partial ag | O=c1ccn([C@@H]2O[C@H](CCP(=O)(O)O)[C@@H](O)[C@H]2O)c(=O)[nH]1 [Compound 7, uridine 5 ′-methylene-phosphonate] | – | – | – | EC50 (human P2Y4 receptor [5]; listed as 5′-methylphosphonate equivalent of UMP): inactive |
| – | O=c1ccn([C@@H]2O[C@H](COP(=O)(O)OP(=O)(O)O)[C@@H](O)[C@H]2O)c(=O)[nH]1 [UDP] | > 10 | > 10 | 0.046 ± 0.02 | – |
| – | O=c1ccn([C@@H]2O[C@H](COP(=O)(O)O)[C@@H](O)[C@H]2O)c(=O)[nH]1 [UMP] | > 10 | > 10 | > 10 | Reference comp. (X = OCH2) EC50 (human P2Y2 receptor [2]; native riboside, NE = no effect at 10 μM): no effect |
| – | O=c1ccn([C@@H]2O[C@H](COP(=O)(O)OP(=O)(O)OP(=O)(O)O)[C@@H](O)[C@H]2O)c(=O)[nH]1 [UTP] | 0.049 ± 0.012 | 0.073 ± 0.02 | > 10 | – |
| – | O=c1ccn([C@@H]2O[C@H](COP(=O)(O)OP(=O)(O)OC[C@H]3O[C@@H](n4ccc(=O)[nH]c4=O)[C@H](O)[C@@H]3O)[C@@H](O)[C@H]2O)c(=O)[nH]1 [Up2U] | > 10 | > 10 | 1.26 ± 0.17 | – |
